Experimental data from ChEMBL document CHEMBL3352443, “Synthesis of new heterocyclic lupeol derivatives as nitric oxide and pro-inflammatory cytokine inhibitors” (Bioorg Med Chem Lett, 2014).

Assays:
[1] = Cytotoxicity against mouse RAW264.7 cells assessed as cell viability at IC50 by MTT assay relative to control; type: cell-based; conditions: read-out: Activity
[2] = Cytotoxicity against mouse J774A1 cells assessed as cell viability at IC50 by MTT assay relative to control; type: cell-based, J774.A1; conditions: read-out: Activity
RAW264.7 [3] = assay: Antiinflammatory activity in mouse RAW264.7 cells assessed as inhibition of LPS-induced NO production incubated for 1 hr prior to LPS challenge measured after 24 hrs by Griess method; type: functional, cell-based
Outline: (§1)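 NO release was measured in LPS-stimulated macrophages, and IC50 values were derived from it. Data are mean ± SD of three separate experiments, each run in triplicate.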

[4] = Antiinflammatory activity in mouse J774A1 cells assessed as inhibition of LPS-induced NO production incubated for 1 hr prior to LPS challenge measured after 24 hrs by Griess method; type: functional, cell-based; conditions: J774.A1; outline: as §1
RAW264.7 [5] = assay: Antiinflammatory activity in mouse RAW264.7 cells assessed as inhibition of LPS-induced TNF-alpha production at 20 ug/ml incubated for 1 hr prior to LPS challenge measured after 6 hrs by sandwich ELISA relative to control; type: functional
Outline: (§2)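 Compounds were tested at 20 µg/mL on LPS-stimulated cells. TNF-α and IL-1β released into the medium were quantified with an ELISA kit following the kit protocol and expressed as % inhibition. Data are mean ± SD of three separate experiments, each run in triplicate.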

[6] = Antiinflammatory activity in mouse J774A1 cells assessed as inhibition of LPS-induced TNF-alpha production at 20 ug/ml incubated for 1 hr prior to LPS challenge measured after 6 hrs by sandwich ELISA relative to control; type: functional; conditions: J774.A1; outline: as §2
RAW264.7 [7] = assay: Antiinflammatory activity in mouse RAW264.7 cells assessed as inhibition of LPS-induced IL-1beta production at 20 ug/ml incubated for 1 hr prior to LPS challenge measured after 12 hrs by sandwich ELISA relative to control; type: functional; outline: as §2
[8] = Antiinflammatory activity in mouse J774A1 cells assessed as inhibition of LPS-induced IL-1beta production at 20 ug/ml incubated for 1 hr prior to LPS challenge measured after 12 hrs by sandwich ELISA relative to control; type: functional; conditions: J774.A1; outline: as §2

IC50 (RAW264.7 [3]) [µM]	IC50 [4] [µM]	SMILES	viability [1] [%]	viability [2] [%]	inhibition at 20 µg/mL (RAW264.7 [5]) [%]	inhibition at 20 µg/mL [6] [%]	inhibition at 20 µg/mL (RAW264.7 [7]) [%]	inhibition at 20 µg/mL [8] [%]
31.7	31.7	C=C(C)[C@@H]1CC[C@]2(C)CC[C@]3(C)[C@H](CC[C@@H]4[C@@]5(C)Cc6c([nH]c7ccccc67)C(C)(C)[C@@H]5CC[C@]43C)[C@@H]12	91.8	90.3				
22.6	25.2	C=C(C)[C@@H]1CC[C@]2(C)CC[C@]3(C)[C@H](CC[C@@H]4[C@@]5(C)Cc6c([nH]c7ccc(I)cc67)C(C)(C)[C@@H]5CC[C@]43C)[C@@H]12	95.2	93.3	42.3	37	22.9	17.3
36.2	36.3	C=C(C)[C@@H]1CC[C@]2(C)CC[C@]3(C)[C@H](CC[C@@H]4[C@@]5(C)CCC(=S)C(C)(C)[C@@H]5CC[C@]43C)[C@@H]12	94.3	91.9				
11	18.5	COc1cc(/C=C/C(=O)CC(=O)/C=C/c2ccc(O)c(OC)c2)ccc1O [CURCUMIN]						
48.7	47.7	C=C(C)[C@@H]1CC[C@]2(C)CC[C@]3(C)[C@H](CC[C@@H]4[C@@]5(C)CC[C@H](N(O)c6ccccc6)C(C)(C)[C@@H]5CC[C@]43C)[C@@H]12	79.3	82.5				
30.6	28.6	C=C(C)[C@@H]1CC[C@]2(C)CC[C@]3(C)[C@H](CC[C@@H]4[C@@]5(C)Cc6c([nH]c7c(CC)cccc67)C(C)(C)[C@@H]5CC[C@]43C)[C@@H]12	91.5	91.7	39.1	29.4	11.4	10.1
23.9	18.4	C=C(C)[C@@H]1CC[C@]2(C)CC[C@]3(C)[C@H](CC[C@@H]4[C@@]5(C)Cc6c([nH]c7ccc(Br)cc67)C(C)(C)[C@@H]5CC[C@]43C)[C@@H]12	91.4	90.8	39.2	31.5	19.7	16.2
25.9	23.2	C=C(C)[C@@H]1CC[C@]2(C)CC[C@]3(C)[C@H](CC[C@@H]4[C@@]5(C)Cc6c([nH]c7c(C)ccc(C)c67)C(C)(C)[C@@H]5CC[C@]43C)[C@@H]12	93.2	91.5	32.8	31.1	22.8	17.2
37.3	34.5	C=C(C)[C@@H]1CC[C@]2(C)CC[C@]3(C)[C@H](CC[C@@H]4[C@@]5(C)CC[C@H](O)C(C)(C)[C@@H]5CC[C@]43C)[C@@H]12 [LUPEOL]	87.3	88.3				
41.7	41.7	C=C(C)[C@@H]1CC[C@]2(C)CC[C@]3(C)[C@H](CC[C@@H]4[C@@]5(C)Cc6c([nH]c7ccc(F)cc67)C(C)(C)[C@@H]5CC[C@]43C)[C@@H]12	95.2	92.1				
39.2	42.6	C=C(C)[C@@H]1CC[C@]2(C)CC[C@]3(C)[C@H](CC[C@@H]4[C@@]5(C)CC[C@H](OC(=O)CC(C)(C)C(=O)O)C(C)(C)[C@@H]5CC[C@]43C)[C@@H]12	87.6	83.6				
27.8	28.6	C=C(C)[C@@H]1CC[C@]2(C)CC[C@]3(C)[C@H](CC[C@@H]4[C@@]5(C)Cc6c([nH]c7ccc(C)cc67)C(C)(C)[C@@H]5CC[C@]43C)[C@@H]12	89.3	87				
32.4	32.4	C=C(C)[C@@H]1CC[C@]2(C)CC[C@]3(C)[C@H](CC[C@@H]4[C@@]5(C)Cc6nccnc6C(C)(C)[C@@H]5CC[C@]43C)[C@@H]12	95.2	93.3				
35.6	33.2	C=C(C)[C@@H]1CC[C@]2(C)CC[C@]3(C)[C@H](CC[C@@H]4[C@@]5(C)Cc6c([nH]c7ccc(Cl)cc67)C(C)(C)[C@@H]5CC[C@]43C)[C@@H]12	93.3	92.7				
46	44.6	C=C(C)[C@@H]1CC[C@]2(C)CC[C@]3(C)[C@H](CC[C@@H]4[C@@]5(C)CC/C(=N\O)C(C)(C)[C@@H]5CC[C@]43C)[C@@H]12	95.7	93.6				

SMILES	IC50 (RAW264.7 [3]) [µM]	IC50 [4] [µM]	viability [1] [%]	viability [2] [%]	inhibition at 20 µg/mL (RAW264.7 [5]) [%]	inhibition at 20 µg/mL [6] [%]	inhibition at 20 µg/mL (RAW264.7 [7]) [%]	inhibition at 20 µg/mL [8] [%]
C=C(C)[C@@H]1CC[C@]2(C)CC[C@]3(C)[C@H](CC[C@@H]4[C@@]5(C)CCC(=O)C(C)(C)[C@@H]5CC[C@]43C)[C@@H]12 [LUPENONE]	38.5	38.8	89.6	87.7				
C=C(C)[C@@H]1CC[C@]2(C)CC[C@]3(C)[C@H](CC[C@@H]4[C@@]5(C)CC[C@H](OC(=O)CCC(=O)O)C(C)(C)[C@@H]5CC[C@]43C)[C@@H]12	39.2	39.3	91.3	90.1				
C=C(C)[C@@H]1CC[C@]2(C)CC[C@]3(C)[C@H](CC[C@@H]4[C@@]5(C)CC[C@H](OC(C)=O)C(C)(C)[C@@H]5CC[C@]43C)C12 (single isomer, unassigned) [LUPENYL ACETATE]	36.7	33.2	80.3	83.5				
COC(=O)[C@@H](N)CCCNC(=N)N[N+](=O)[O-] [L-NAME]	69.2	73.2						
C=C(C=O)[C@@H]1CC[C@]2(C)CC[C@]3(C)[C@H](CC[C@@H]4[C@@]5(C)CC[C@H](O)C(C)(C)[C@@H]5CC[C@]43C)[C@@H]12	42.9	37	95.2	92.1				
